Data set [1] can be described thus: Cytotoxicity against human HGF cells assessed as redution in cell viability incubated for 72 hrs by SRB assay. In kind it is cell-based. A digest of the protocol: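 Non-tumour human HGF cells were obtained under UFSC ethics approval 021/2009 and kept at 37°C, 5% CO2, humidified, with 10% FBS. Compounds were tested on 1x10^4 cells/well by sulforhodamine B assay. IC50 came from a nonlinear variable-slope fit of log concentration vs normalized response.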
A general note: The SRB assay estimates cell density from bound dye.

The test system of a further data set is MCF7. In words: Cytotoxicity against ER-positive human MCF7 cells assessed as redution in cell viability incubated for 72 hrs by SRB assay. It is filed as functional, cell-based. The settings on record: MCF7, 72 h. A digest of the protocol: (§1)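 Breast tumour lines from ATCC, each in its own medium with 10% FBS: SKBR-3 (HER2+) in McCoy's 5A; MCF-7 (ER+) in MEM plus 0.01 mg/mL human recombinant insulin; MDA-MB-231 (triple-negative) in DMEM. Cells were kept at 37°C, 5% CO2, humidified. Compounds were tested on 1x10^4 cells/well by sulforhodamine B assay. IC50 came from a nonlinear fit of log concentration vs normalized response (variable slope).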

For the next data set, the system named is SK-BR-3. Description: Cytotoxicity against HER2-positive human SKBR3 cells assessed as redution in cell viability incubated for 72 hrs by SRB assay. The note with it: SK-BR-3, 72 h. In kind it is functional, cell-based.
For the next data set, the system named is MDA-MB-231. Description: Cytotoxicity against triple-negative human MDA-MB-231 cells assessed as redution in cell viability incubated for 72 hrs by SRB assay. In kind it is functional, cell-based. The note with it: MDA-MB-231, 72 h. A digest of the protocol:
as §1

The nature of data set [2]: Selectivity index, ratio of IC50 for human HGF cells to IC50 for SKBR3 cells. The note with it: HGF cells versus SKBR3 cells, read-out: Ratio IC50. In kind it is toxicity.
Data set [3] in a line: Selectivity index, ratio of IC50 for human HGF cells to IC50 for MCF7 cells. The settings on record: HGF cells versus MCF7 cells, read-out: Ratio IC50. It is filed as toxicity.
A short description of data set [4]: Selectivity index, ratio of IC50 for human HGF cells to IC50 for MDA-MB-231 cells. In kind it is toxicity. The settings on record: HGF cells versus MDA-MB-231 cells, read-out: Ratio IC50.

A word on the IC50: it is the concentration that gives 50% inhibition.

Consider `CC(=O)O[C@H]1[C@H](OC(C)=O)[C@H](OC2=CC(=O)c3ccccc3C2=O)O[C@@H](C)[C@H]1OC(C)=O`, for which the IC50 in data set [1] came out at 19.8 µM; with MCF7, 11 µM; with SK-BR-3 it was 9.52 µM; with MDA-MB-231, 18.2 µM.
Regarding `COc1cccc2c1C(=O)c1c(O)c3c(c(O)c1C2=O)C[C@@](O)(C(=O)CO)C[C@@H]3O[C@H]1C[C@H](N)[C@H](O)[C@H](C)O1` [DOXORUBICIN], the results for the half-maximal inhibitory concentration (IC50) (in data set [1]; in the data set with MCF7) were above 50 µM and 0.38 µM, respectively.
Take `CC(=O)OC[C@H]1O[C@H](OC2=CC(=O)c3ccccc3C2=O)[C@H](OC(C)=O)[C@@H](OC(C)=O)[C@@H]1OC(C)=O`: the IC50 in data set [1] is 20.2 µM; with MCF7 it was 3.52 µM; in the data set with SK-BR-3 it was 2.11 µM; in the data set on MDA-MB-231 it was 8.29 µM.
The matching figures for `O=C1C=C(O)C(=O)c2ccccc21` [LAWSONE]: above 50 µM, above 50 µM, above 50 µM and above 50 µM.
The matching figures for `CC(=O)O[C@@H]1[C@H](OC(C)=O)[C@H](C)O[C@H](n2cc(COC3=CC(=O)c4ccccc4C3=O)nn2)[C@H]1OC(C)=O`: 38.1 µM, 9.74 µM, 3.32 µM and 23.4 µM.
The corresponding values for `CC(=O)N[C@H]1[C@@H](OC2=CC(=O)c3ccccc3C2=O)O[C@H](COC(C)=O)[C@@H](OC(C)=O)[C@@H]1OC(C)=O` are 40.2 µM, 6.59 µM, 3.41 µM and 19.8 µM.
Consider `CC(=O)OC[C@H]1O[C@@H](n2cc(COC3=CC(=O)c4ccccc4C3=O)nn2)[C@H](OC(C)=O)[C@@H](OC(C)=O)[C@@H]1OC(C)=O`, for which the IC50 is 17.7 µM in data set [1], 3.33 µM in the data set with MCF7, 0.78 µM with SK-BR-3 and 14 µM with MDA-MB-231. The selectivity ratio in data set [2] was 22.
For the compound `CC(=O)N[C@@H]1[C@@H](OC(C)=O)[C@H](OC(C)=O)[C@@H](COC(C)=O)O[C@H]1n1cc(COC2=CC(=O)c3ccccc3C2=O)nn1`, the IC50 in data set [1] is above 50 µM; in the data set on MCF7, 28.9 µM; in the data set with SK-BR-3, 17 µM; with MDA-MB-231, above 50 µM.
With `CC(=O)N[C@@H]1[C@@H](O)[C@H](O)[C@@H](CO)O[C@H]1n1cc(COC2=CC(=O)c3ccccc3C2=O)nn1`, the IC50 (in data set [1]; in the data set on MCF7; with SK-BR-3; in the data set with MDA-MB-231) was above 50 µM throughout.
In the case of `CC(=O)OC[C@H]1O[C@H](OC2=CC(=O)c3ccccc3C2=O)[C@H](OC(C)=O)[C@@H](OC(C)=O)[C@H]1OC(C)=O`, the IC50 in data set [1] was 35.7 µM; with MCF7 it was 4.58 µM; with SK-BR-3, 2.51 µM; in the data set on MDA-MB-231, 9.18 µM. The selectivity ratio in data set [3] was determined as 8; in data set [4], 4.
With `CC(=O)O[C@H]1[C@H](OC(C)=O)[C@@H](OC2=CC(=O)c3ccccc3C2=O)O[C@@H](C)[C@H]1OC(C)=O`, the IC50 in data set [1] is above 50 µM; in the data set on MCF7 it was 5.02 µM; in the data set with SK-BR-3 it was 2.41 µM; in the data set with MDA-MB-231, 8.65 µM.
The corresponding values for `O=C1C=C(OCc2cn([C@@H]3O[C@H](CO)[C@@H](O)[C@H](O)[C@H]3O)nn2)C(=O)c2ccccc21` are above 50 µM, 38.9 µM, 34.7 µM and above 50 µM.
The corresponding values for `CC(=O)OC[C@H]1O[C@@H](OC2=CC(=O)c3ccccc3C2=O)[C@H](OC(C)=O)[C@@H](OC(C)=O)[C@@H]1OC(C)=O` are 19.1 µM, 4.76 µM, 2.96 µM and 12.6 µM.
Regarding `CC(=O)N[C@H]1[C@H](OC2=CC(=O)c3ccccc3C2=O)O[C@H](COC(C)=O)[C@@H](OC(C)=O)[C@@H]1OC(C)=O`, the half-maximal inhibitory concentration (IC50) in data set [1] is above 50 µM; with MCF7, 16.3 µM; in the data set on SK-BR-3, 8.3 µM; in the data set with MDA-MB-231 it was 27.6 µM.
For `CC(=O)OC[C@H]1O[C@@H](n2cc(COC3=CC(=O)c4ccccc4C3=O)nn2)[C@H](OC(C)=O)[C@@H](OC(C)=O)[C@H]1OC(C)=O`, the IC50 in data set [1] amounted to 27.6 µM; in the data set with MCF7, 4.22 µM; in the data set with SK-BR-3 it was 1.27 µM; in the data set with MDA-MB-231, 16.7 µM. Moreover, the selectivity ratio in data set [2] was determined as 22.
`C[C@@H]1O[C@H](n2cc(COC3=CC(=O)c4ccccc4C3=O)nn2)[C@@H](O)[C@H](O)[C@@H]1O`: the IC50 (in data set [1]; in the data set with MCF7; in the data set with SK-BR-3; with MDA-MB-231) was above 50 µM throughout.
In the case of `O=C1C=C(OCc2cn([C@@H]3O[C@H](CO)[C@H](O)[C@H](O)[C@H]3O)nn2)C(=O)c2ccccc21`, the IC50 (in data set [1]; in the data set on MCF7; with SK-BR-3; with MDA-MB-231) was above 50 µM each time.
With `CC(=O)OC[C@H]1O[C@@H](OC2=CC(=O)c3ccccc3C2=O)[C@H](OC(C)=O)[C@@H](OC(C)=O)[C@H]1OC(C)=O`, the IC50 in data set [1] stood at 34.6 µM; in the data set on MCF7, 13.6 µM; in the data set with SK-BR-3, 8.86 µM; in the data set on MDA-MB-231, 13.3 µM.
